{"source": "ChEMBL document CHEMBL5303300", "about": "“EUbOPEN Chemogenomics Library - Multiplex” (2023)", "type_in_all_cases": "toxicity, cell-based", "key": {"Fibroblast": {"tested_on": "Fibroblast", "test": "Multiplex assay against human fibroblast", "conditions": "number of replicates 2", "procedure,_shortened": "(§1)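 Imaging took place on a CQ1 microscope at 37°C and 5% CO2 once compound had been added to live cells stained at seeding with Hoechst33342, BioTracker Green Microtubule Cytoskeleton Dye, MitoTracker Red and Annexin V Alexa Fluor 680. CellPathfinder machine-learning gating classed cells as Hoechst high-intensity objects or normal cells, classed normal cells as having healthy, pyknosed or fragmented nuclei, and classed pyknosed cells as mitotic or apoptotic. Tubulin, mitochondrial-mass and membrane-permeability phenotypes are per cents of the healthy-nucleus cells.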"}, "HEK-293T": {"tested_on": "HEK-293T", "test": "Multiplex assay against HEK293T", "conditions": "human, number of replicates 2", "procedure,_shortened": "as §1"}, "U2OS": {"tested_on": "U2OS", "test": "Multiplex assay against U2OS", "conditions": "human, number of replicates 2", "procedure,_shortened": "as §1"}, "[1]": {"conditions": "12 h, 1 µM, compound concentration 1 uM"}, "[2]": {"conditions": "12 h, 10 µM, compound concentration 10 uM"}, "[3]": {"conditions": "24 h, 1 µM, compound concentration 1 uM"}, "[4]": {"conditions": "24 h, 10 µM, compound concentration 10 uM"}, "[5]": {"conditions": "48 h, 1 µM, compound concentration 1 uM"}, "[6]": {"conditions": "48 h, 10 µM, compound concentration 10 uM"}}, "note": "Several values for one entry are separate records, joined by “and”; a condition that tells them apart may be missing. Identical values can stand only once."}
{"smiles": "CS(=O)(=O)c1ccc(C(=O)Nc2cc(F)c(F)c(COc3cc(F)c(Br)cc3CN3CC[C@H](O)C3)c2)c(Cl)c1.O=CO", "values": [{"measurement": "Population Apoptotic (%)", "setting": "Fibroblast; [1]", "value": "25% and 38%"}, {"measurement": "Population Healthy Nuclei (%)", "setting": "Fibroblast; [1]", "value": 55, "unit": "%"}, {"measurement": "Population Hoechst High Intensity Objects (%)", "setting": "Fibroblast; [1]", "value": 0, "unit": "%"}, {"measurement": "Population Mitotic Cells (%)", "setting": "Fibroblast; [1]", "value": "75% and 61%"}, {"measurement": "Population Normal (%)", "setting": "Fibroblast; [1]", "value": 100, "unit": "%"}, {"measurement": "Total Cell Count", "setting": "Fibroblast; [1]", "value": "220 and 267"}, {"measurement": "Population Apoptotic (%)", "setting": "Fibroblast; [2]", "value": "80% and 55%"}, {"measurement": "Population Healthy Nuclei (%)", "setting": "Fibroblast; [2]", "value": 29, "unit": "%"}, {"measurement": "Population Hoechst High Intensity Objects (%)", "setting": "Fibroblast; [2]", "value": 0, "unit": "%"}, {"measurement": "Population Mitotic Cells (%)", "setting": "Fibroblast; [2]", "value": "20% and 44%"}, {"measurement": "Population Normal (%)", "setting": "Fibroblast; [2]", "value": "100% and 99%"}, {"measurement": "Total Cell Count", "setting": "Fibroblast; [2]", "value": "162 and 357"}, {"measurement": "Population Apoptotic (%)", "setting": "Fibroblast; [3]", "value": "54% and 55%"}, {"measurement": "Population Healthy Nuclei (%)", "setting": "Fibroblast; [3]", "value": "64% and 54%"}, {"measurement": "Population Hoechst High Intensity Objects (%)", "setting": "Fibroblast; [3]", "value": 0, "unit": "%"}, {"measurement": "Population Mitotic Cells (%)", "setting": "Fibroblast; [3]", "value": "45% and 44%"}, {"measurement": "Population Normal (%)", "setting": "Fibroblast; [3]", "value": 99, "unit": "%"}, {"measurement": "Total Cell Count", "setting": "Fibroblast; [3]", "value": "246 and 309"}, {"measurement": "Population Apoptotic (%)", "setting": "Fibroblast; [4]", "value": "94% and 79%"}, {"measurement": "Population Healthy Nuclei (%)", "setting": "Fibroblast; [4]", "value": "35% and 27%"}, {"measurement": "Population Hoechst High Intensity Objects (%)", "setting": "Fibroblast; [4]", "value": 0, "unit": "%"}, {"measurement": "Population Mitotic Cells (%)", "setting": "Fibroblast; [4]", "value": 5, "unit": "%"}, {"measurement": "Population Normal (%)", "setting": "Fibroblast; [4]", "value": "100% and 99%"}, {"measurement": "Total Cell Count", "setting": "Fibroblast; [4]", "value": "154 and 339"}, {"measurement": "Population Apoptotic (%)", "setting": "Fibroblast; [5]", "value": "73% and 71%"}, {"measurement": "Population Healthy Nuclei (%)", "setting": "Fibroblast; [5]", "value": "61% and 60%"}, {"measurement": "Population Hoechst High Intensity Objects (%)", "setting": "Fibroblast; [5]", "value": 0, "unit": "%"}, {"measurement": "Population Mitotic Cells (%)", "setting": "Fibroblast; [5]", "value": 26, "unit": "%"}, {"measurement": "Population Normal (%)", "setting": "Fibroblast; [5]", "value": 99, "unit": "%"}, {"measurement": "Total Cell Count", "setting": "Fibroblast; [5]", "value": "294 and 351"}, {"measurement": "Population Apoptotic (%)", "setting": "Fibroblast; [6]", "value": "93% and 91%"}, {"measurement": "Population Healthy Nuclei (%)", "setting": "Fibroblast; [6]", "value": "25% and 19%"}, {"measurement": "Population Hoechst High Intensity Objects (%)", "setting": "Fibroblast; [6]", "value": 0, "unit": "%"}, {"measurement": "Population Mitotic Cells (%)", "setting": "Fibroblast; [6]", "value": "6% and 8%"}, {"measurement": "Population Normal (%)", "setting": "Fibroblast; [6]", "value": 99, "unit": "%"}, {"measurement": "Total Cell Count", "setting": "Fibroblast; [6]", "value": "147 and 311"}, {"measurement": "Population Apoptotic (%)", "setting": "HEK-293T; [1]", "value": "60% and 64%"}, {"measurement": "Population Mitotic Cells (%)", "setting": "HEK-293T; [1]", "value": "39% and 35%"}, {"measurement": "Population Normal (%)", "setting": "HEK-293T; [1]", "value": 90, "unit": "%"}, {"measurement": "Total Cell Count", "setting": "HEK-293T; [1]", "value": "610 and 577"}, {"measurement": "Population Apoptotic (%)", "setting": "HEK-293T; [2]", "value": "90% and 72%"}, {"measurement": "Population Mitotic Cells (%)", "setting": "HEK-293T; [2]", "value": "9% and 27%"}, {"measurement": "Population Normal (%)", "setting": "HEK-293T; [2]", "value": "91% and 89%"}, {"measurement": "Total Cell Count", "setting": "HEK-293T; [2]", "value": "406 and 397"}, {"measurement": "Population Apoptotic (%)", "setting": "HEK-293T; [3]", "value": "59% and 58%"}, {"measurement": "Population Mitotic Cells (%)", "setting": "HEK-293T; [3]", "value": "40% and 41%"}, {"measurement": "Population Normal (%)", "setting": "HEK-293T; [3]", "value": "91% and 92%"}, {"measurement": "Total Cell Count", "setting": "HEK-293T; [3]", "value": "921 and 854"}, {"measurement": "Population Apoptotic (%)", "setting": "HEK-293T; [4]", "value": "91% and 78%"}, {"measurement": "Population Mitotic Cells (%)", "setting": "HEK-293T; [4]", "value": 8, "unit": "%"}, {"measurement": "Population Normal (%)", "setting": "HEK-293T; [4]", "value": "85% and 83%"}, {"measurement": "Total Cell Count", "setting": "HEK-293T; [4]", "value": "392 and 412"}, {"measurement": "Population Apoptotic (%)", "setting": "HEK-293T; [5]", "value": "23% and 44%"}, {"measurement": "Population Mitotic Cells (%)", "setting": "HEK-293T; [5]", "value": "76% and 55%"}, {"measurement": "Population Normal (%)", "setting": "HEK-293T; [5]", "value": "90% and 89%"}, {"measurement": "Total Cell Count", "setting": "HEK-293T; [5]", "value": "2126 and 1643"}, {"measurement": "Population Apoptotic (%)", "setting": "HEK-293T; [6]", "value": "90% and 83%"}, {"measurement": "Population Mitotic Cells (%)", "setting": "HEK-293T; [6]", "value": "10% and 16%"}, {"measurement": "Population Normal (%)", "setting": "HEK-293T; [6]", "value": "80% and 81%"}, {"measurement": "Total Cell Count", "setting": "HEK-293T; [6]", "value": "434 and 464"}, {"measurement": "Population Apoptotic (%)", "setting": "U2OS; [1]", "value": "71% and 68%"}, {"measurement": "Population Hoechst High Intensity Objects (%)", "setting": "U2OS; [1]", "value": 0, "unit": "%"}, {"measurement": "Population Normal (%)", "setting": "U2OS; [1]", "value": 100, "unit": "%"}, {"measurement": "Population Apoptotic (%)", "setting": "U2OS; [2]", "value": "51% and 52%"}, {"measurement": "Population Healthy Nuclei (%)", "setting": "U2OS; [2]", "value": 28, "unit": "%"}, {"measurement": "Population Hoechst High Intensity Objects (%)", "setting": "U2OS; [2]", "value": 0, "unit": "%"}, {"measurement": "Population Normal (%)", "setting": "U2OS; [2]", "value": "99% and 100%"}, {"measurement": "Population Apoptotic (%)", "setting": "U2OS; [3]", "value": "60% and 78%"}, {"measurement": "Population Hoechst High Intensity Objects (%)", "setting": "U2OS; [3]", "value": 0, "unit": "%"}, {"measurement": "Population Normal (%)", "setting": "U2OS; [3]", "value": 100, "unit": "%"}, {"measurement": "Population Apoptotic (%)", "setting": "U2OS; [4]", "value": "88% and 86%"}, {"measurement": "Population Hoechst High Intensity Objects (%)", "setting": "U2OS; [4]", "value": 0, "unit": "%"}, {"measurement": "Population Normal (%)", "setting": "U2OS; [4]", "value": "100% and 99%"}, {"measurement": "Population Apoptotic (%)", "setting": "U2OS; [5]", "value": "60% and 89%"}, {"measurement": "Population Healthy Nuclei (%)", "setting": "U2OS; [5]", "value": 85, "unit": "%"}, {"measurement": "Population Hoechst High Intensity Objects (%)", "setting": "U2OS; [5]", "value": "1% and 0%"}, {"measurement": "Population Normal (%)", "setting": "U2OS; [5]", "value": "98% and 100%"}, {"measurement": "Population Apoptotic (%)", "setting": "U2OS; [6]", "value": "98% and 90%"}, {"measurement": "Population Healthy Nuclei (%)", "setting": "U2OS; [6]", "value": "14% and 6%"}, {"measurement": "Population Hoechst High Intensity Objects (%)", "setting": "U2OS; [6]", "value": "1% and 3%"}, {"measurement": "Population Normal (%)", "setting": "U2OS; [6]", "value": "98% and 96%"}]}
